{
  "source": "ChEMBL document CHEMBL1138498",
  "about": "(J Med Chem, 2009)",
  "key": {"[1]": {"test_system": "Meriones unguiculatus", "test": "Inhibition of GR-73632-induced foot tapping in po dosed Mongolian gerbil assessed as duration of repetitive hind foot tapping administered 1 hr before GR-73632 challenge", "format": "functional", "settings": "read-out: ID50 (the source's name)", "summary_of_the_method": "(§1)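 Male Mongolian gerbils (45-70 g), at least seven per group, received vehicle or compound orally (10 mL/kg) at 1, 2, 4 or 8 h before icv GR73632 (3 pmol/5 µL). Foot tapping was then scored. Doses were compared by ANOVA with Dunnett's test.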"}, "[2]": {"test_system": "Meriones unguiculatus", "test": "Inhibition of GR-73632-induced foot tapping in po dosed Mongolian gerbil assessed as duration of repetitive hind foot tapping administered 1 hr before GR-73632 challenge measured after 8 hrs", "format": "functional", "settings": "read-out: ID50 (the source's name)", "summary_of_the_method": "as §1"}, "[3]": {"target": "T1, Substance-P receptor (Homo sapiens, UniProt P25103)", "T1 sequence (P25103 whole entry)": "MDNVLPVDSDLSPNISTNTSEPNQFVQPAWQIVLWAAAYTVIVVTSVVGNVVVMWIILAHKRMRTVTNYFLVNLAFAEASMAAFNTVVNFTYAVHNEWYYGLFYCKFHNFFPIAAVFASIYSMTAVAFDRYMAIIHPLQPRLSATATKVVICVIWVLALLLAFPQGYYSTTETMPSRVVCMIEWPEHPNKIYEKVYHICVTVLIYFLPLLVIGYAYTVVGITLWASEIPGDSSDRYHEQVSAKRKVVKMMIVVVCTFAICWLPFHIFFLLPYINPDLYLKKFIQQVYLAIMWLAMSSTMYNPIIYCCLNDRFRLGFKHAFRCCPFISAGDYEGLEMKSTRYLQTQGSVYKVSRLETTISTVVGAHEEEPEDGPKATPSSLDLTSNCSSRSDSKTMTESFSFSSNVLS", "test": "Displacement of [3H]substance P from human recombinant NK1 receptor expressed in CHO cells", "format": "cell-based"}, "[4]": {"target": "T1, Substance-P receptor", "settings": "CHO"}, "[5]": {"test_system": "Meriones unguiculatus", "test": "Inhibition of GR-73632-induced foot tapping in po dosed Mongolian gerbil assessed as duration of repetitive hind foot tapping administered 1 hr before GR-73632 challenge measured after 1 hr", "format": "functional", "settings": "read-out: ID50 (the source's name)", "summary_of_the_method": "as §1"}, "[6]": {"test_system": "Meriones unguiculatus", "test": "Inhibition of GR-73632-induced foot tapping in po dosed Mongolian gerbil assessed as duration of repetitive hind foot tapping administered 1 hr before GR-73632 challenge measured after 2 hrs", "format": "functional", "settings": "read-out: ID50 (the source's name)", "summary_of_the_method": "as §1"}, "[7]": {"test_system": "Meriones unguiculatus", "test": "Inhibition of GR-73632-induced foot tapping in po dosed Mongolian gerbil assessed as duration of repetitive hind foot tapping administered 1 hr before GR-73632 challenge measured after 4 hrs", "format": "functional", "settings": "read-out: ID50 (the source's name)", "summary_of_the_method": "as §1"}, "[8]": {"test": "Bioavailability in rat", "format": "ADME, organism-based", "settings": "in vivo"}, "[9]": {"test": "Bioavailability in dog", "format": "ADME, organism-based, Canis lupus familiaris", "settings": "in vivo"}, "[10]": {"test": "Plasma clearance in rat", "format": "ADME, organism-based"}, "[11]": {"test": "Plasma clearance in dog", "format": "ADME, organism-based, Canis lupus familiaris"}, "[12]": {"test": "Half life in rat", "format": "ADME, organism-based", "settings": "in vivo"}, "[13]": {"test": "Half life in dog", "format": "ADME, organism-based, Canis lupus familiaris", "settings": "in vivo"}, "[14]": {"test": "Ratio of drug level in brain to plasma in rat at 1 mg/kg, iv after 5 mins"}, "[15]": {"target": "T1, Substance-P receptor", "settings": "CHO", "remark": "listed apart in the source"}},
  "data": [
    {"smiles": "Cc1cc(F)ccc1[C@H]1CNCCN1C(=O)N(C)Cc1cc(C(F)(F)F)cc(C(F)(F)F)c1", "values": [
      {"measurement": "ED50", "setting": "[1]", "value": 0.2, "unit": "mg/kg"},
      {"measurement": "ED50", "setting": "[2]", "value": 0.3, "unit": "mg/kg"}
    ]},
    {"smiles": "CC(=O)O.Cc1cc(F)ccc1[C@H]1CNCCN1C(=O)N(C)[C@@H](C)c1cc(C(F)(F)F)cc(C(F)(F)F)c1", "values": [
      {"measurement": "ED50", "setting": "[1]", "value": 0.036, "unit": "mg/kg"}
    ]},
    {"smiles": "Cc1cc(F)ccc1N1CCNCC1C(=O)N(C)Cc1cc(C(F)(F)F)cc(C(F)(F)F)c1", "note": "(centres undefined)", "values": [
      {"measurement": "Ki", "setting": "[3]", "value": 8.71, "unit": "nM"},
      {"measurement": "pKb", "setting": "[4]", "value": 8.56}
    ]},
    {"smiles": "Cc1cc(F)ccc1[C@@H]1CNCCN1C(=O)N(C)Cc1cc(C(F)(F)F)cc(C(F)(F)F)c1", "values": [
      {"measurement": "Ki", "setting": "[3]", "value": 18.2, "unit": "nM"},
      {"measurement": "ED50", "setting": "[1]", "value": 5.6, "unit": "mg/kg"}
    ]},
    {"smiles": "Cc1cc(F)ccc1C1CNCCN1C(=O)N(C)Cc1cc(C(F)(F)F)cc(C(F)(F)F)c1", "note": "(racemic)", "values": [
      {"measurement": "Ki", "setting": "[3]", "value": 1.29, "unit": "nM"}
    ]},
    {"smiles": "Cc1cc(F)ccc1[C@H]1CNCCN1C(=O)N(C)[C@H](C)c1cc(C(F)(F)F)cc(C(F)(F)F)c1", "note": "[VESTIPITANT]", "values": [
      {"measurement": "ED50", "setting": "[1]", "value": 0.014, "unit": "mg/kg"},
      {"measurement": "ED50", "setting": "[2]", "value": 0.027, "unit": "mg/kg"},
      {"measurement": "ED50", "setting": "[5]", "value": 0.014, "unit": "mg/kg"},
      {"measurement": "ED50", "setting": "[6]", "value": 0.007, "unit": "mg/kg"},
      {"measurement": "ED50", "setting": "[7]", "value": 0.002, "unit": "mg/kg"},
      {"measurement": "bioavailability", "setting": "[8]", "value": 44, "unit": "%"},
      {"measurement": "bioavailability", "setting": "[9]", "value": 71, "unit": "%"},
      {"measurement": "clearance", "setting": "[10]", "value": 19, "unit": "mL/min/kg"},
      {"measurement": "clearance", "setting": "[11]", "value": 15, "unit": "mL/min/kg"},
      {"measurement": "half-life", "setting": "[12]", "value": 5, "unit": "h"},
      {"measurement": "half-life", "setting": "[13]", "value": 11, "unit": "h"},
      {"measurement": "Kp at 5 min", "setting": "[14]", "value": 1.3},
      {"measurement": "pKb", "setting": "[4]", "value": 9.87},
      {"measurement": "T1/2", "setting": "[15]", "value": 0.995, "unit": "h"}
    ]},
    {"smiles": "COc1ccc(-n2nnnc2C(F)(F)F)cc1CN[C@H]1CCCN[C@H]1c1ccccc1", "note": "[VOFOPITANT]", "values": [
      {"measurement": "Ki", "setting": "[3]", "value": 0.0501, "unit": "nM"},
      {"measurement": "ED50", "setting": "[1]", "value": 0.6, "unit": "mg/kg"}
    ]}
  ]
}
